Test results from ChEMBL document CHEMBL2346557 (Bioorg Med Chem, 2013).
pEC50: −log10 of the molar value. Activity calls are given as the source filed them. No cut-off for these calls is given here.

What was measured:
[1] = target: T1, Glucocorticoid receptor (Mus musculus) (UniProt P06537); assay: Induction of glucocorticoid receptor nuclear translocation in mouse C2C12 cells at 1 x 10^-5 to 1.69 x 10^-10 M by chemiluminescence assay relative to control; type: cell-based
T1 sequence (whole entry): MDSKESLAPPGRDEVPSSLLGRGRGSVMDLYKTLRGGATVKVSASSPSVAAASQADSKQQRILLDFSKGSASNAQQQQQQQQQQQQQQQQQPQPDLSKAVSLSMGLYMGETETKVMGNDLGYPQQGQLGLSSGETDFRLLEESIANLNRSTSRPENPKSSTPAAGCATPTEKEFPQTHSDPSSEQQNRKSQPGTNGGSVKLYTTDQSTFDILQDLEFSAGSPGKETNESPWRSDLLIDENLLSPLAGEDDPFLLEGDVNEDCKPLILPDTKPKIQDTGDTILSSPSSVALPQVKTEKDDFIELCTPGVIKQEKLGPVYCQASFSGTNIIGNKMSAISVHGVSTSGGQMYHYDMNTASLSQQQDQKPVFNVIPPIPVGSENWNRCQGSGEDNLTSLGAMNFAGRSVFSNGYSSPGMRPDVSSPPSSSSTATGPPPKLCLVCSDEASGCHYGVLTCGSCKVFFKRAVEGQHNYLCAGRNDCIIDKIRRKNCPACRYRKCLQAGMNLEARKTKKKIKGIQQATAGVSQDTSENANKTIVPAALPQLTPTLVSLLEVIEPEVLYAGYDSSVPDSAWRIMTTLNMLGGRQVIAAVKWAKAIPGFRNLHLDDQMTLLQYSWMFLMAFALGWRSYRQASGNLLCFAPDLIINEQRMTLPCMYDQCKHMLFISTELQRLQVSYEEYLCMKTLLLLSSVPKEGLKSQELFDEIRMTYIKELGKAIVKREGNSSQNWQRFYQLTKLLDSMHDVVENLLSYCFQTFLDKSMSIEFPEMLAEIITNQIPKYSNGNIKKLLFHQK
How it was run: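 GR nuclear translocation measured by DiscoveRx in PathHunter cells using enzyme-fragment complementation. ProLink-tagged GR recruits a nuclear steroid receptor co-activator peptide fused to the enzyme acceptor, giving a chemiluminescent signal.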

[2] = Inhibition of TNFalpha-induced NFkappaB activation in mouse C2C12 cells incubated for 24 hrs prior to TNFalpha induction measured after 24 hrs by luciferase reporter gene assay; type: cell-based
How it was run: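 C2C12 myoblasts in growth medium and myotubes in differentiating medium, each stably carrying an NF-κB response element–luciferase reporter. Cells were washed, lysed and luciferase read; TNF-α alone was set as 100%. IC50 was calculated. SD shown.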

C2C12 = assay: Cytotoxicity against mouse C2C12 cells assessed as cell viability at 0.01 to 100 ug/mL after 24 hrs by MTT assay; type: cell-based; conditions: c2c12, 24 h
How it was run: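 MTT viability run on C2C12 cells grown and treated alongside the NF-κB reporter plates, with drug at 0.01–100 µg/ml and DMSO vehicle. Viability is expressed as percent of untreated cells. A one-way repeated-measures ANOVA tested for a concentration effect.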

[3] = Tmax in CD1 mouse at 50 mg/kg, po; type: ADME, organism-based; set-up: dose 50 mg/kg, route oral; conditions: in vivo
How it was run: (§1)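 CD1 mice (n = 3 per compound) were dosed orally at 50 mg/kg as an aqueous emulsion in 30% Labrafil. Blood was drawn at 0, 5, 15 and 30 min and 1, 2, 4, 8 and 24 h. Bioavailability and other parameters were calculated from the plasma profiles and compared against the intravenous arm.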

[4] = Metabolic stability in monkey liver microsomes assessed as compound remaining at 2 uM measured at 1 hr; type: ADME, Macaca mulatta, Microsome; conditions: rhesus monkey, read-out: Stability
How it was run: (§2)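 Liver microsomes (human, or male monkey, dog, rat or mouse) at 0.5 mg/mL final with 2 µM compound, 5 mM MgCl2 and 5 mM PBS. The reaction was started with 1 mM NADPH and run at 37 °C. Verapamil was the positive control; water replaced NADPH in the negative control. Read-out was percent parent remaining at 1 h.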

Mus musculus [5] = assay: Total unbound AUC (0 to infinity) in CD1 mouse at 10 mg/kg, iv; type: ADME, organism-based; set-up: dose 10 mg/kg, route intravenous; conditions: in vivo
[6] = Tmax in CD1 mouse at 10 mg/kg, iv; type: ADME, organism-based; set-up: dose 10 mg/kg, route intravenous; conditions: in vivo
How it was run: (§3)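 CD1 mice (n = 3 per compound) given 10 mg/kg as a single tail-vein injection in a pH 7.0 solution of 10% ethanol plus PEG400 (some compounds also with 10% DMSO). Blood was sampled at 0, 5, 15 and 30 min and 1, 2, 4, 8 and 24 h. Parameters were derived from the plasma concentration–time profiles.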

[7] = Volume of distribution at steady state in CD1 mouse at 10 mg/kg, iv; type: ADME, organism-based; set-up: dose 10 mg/kg, route intravenous; conditions: in vivo, read-out: Vdss; how it was run: as §3
Mus musculus [8] = assay: Total unbound AUC (0 to infinity) in CD1 mouse at 50 mg/kg, po; type: ADME, organism-based; set-up: dose 50 mg/kg, route oral; conditions: in vivo
[9] = Clearance in CD1 mouse at 10 mg/kg, iv; type: ADME, organism-based; set-up: dose 10 mg/kg, route intravenous; conditions: in vivo; how it was run: as §3
[10] = AUClast in CD1 mouse at 10 mg/kg, iv; type: ADME, organism-based; set-up: time 0 - last, dose 10 mg/kg, route intravenous; conditions: plasma; how it was run: as §3
[11] = AUClast in CD1 mouse at 50 mg/kg, po; type: ADME, organism-based; set-up: time 0 - last, dose 50 mg/kg, route oral; conditions: plasma; how it was run: as §1
Mus musculus [12] = assay: Total unbound Cmax in CD1 mouse at 10 mg/kg, iv; type: ADME, organism-based; set-up: dose 10 mg/kg, route intravenous; conditions: in vivo
[13] = Metabolic stability in dog liver microsomes assessed as compound remaining at 2 uM measured at 1 hr; type: ADME, Canis lupus familiaris, Microsome; conditions: read-out: Stability; how it was run: as §2
[14] = Mean residence time in CD1 mouse at 10 mg/kg, iv; type: ADME, organism-based; set-up: dose 10 mg/kg, route intravenous; conditions: in vivo; how it was run: as §3
Mus musculus [15] = assay: Oral bioavailability in CD1 mouse at 50 mg/kg; type: ADME, organism-based; conditions: in vivo; how it was run: as §1
[16] = Metabolic stability in human liver microsomes assessed as compound remaining at 2 uM measured at 1 hr; type: ADME, Microsome; conditions: read-out: Stability; how it was run: as §2
[17] = Terminal half life in CD1 mouse at 10 mg/kg, iv; type: ADME, organism-based; set-up: dose 10 mg/kg, route intravenous; conditions: in vivo, read-out: beta t1/2 (converted); how it was run: as §3
[18] = Terminal half life in CD1 mouse at 50 mg/kg, po; type: ADME, organism-based; set-up: dose 50 mg/kg, route oral; conditions: in vivo, read-out: beta t1/2 (converted); how it was run: as §1
Mus musculus [19] = assay: Total unbound Cmax in CD1 mouse at 50 mg/kg, po; type: ADME, organism-based; set-up: dose 50 mg/kg, route oral; conditions: in vivo
[20] = Metabolic stability in mouse liver microsomes assessed as compound remaining at 2 uM measured at 1 hr; type: ADME, Microsome; conditions: read-out: Stability; how it was run: as §2
[21] = target: T2, Glucocorticoid receptor (Homo sapiens) (UniProt P04150); assay: Transactivation of glucocorticoid receptor in HEK293 cells co-transfected with GRE assessed as induction of GRE-dependent gene expression at 100 ug/ml after 6 hrs by luciferase reporter gene assay; type: cell-based
T2 sequence (whole entry): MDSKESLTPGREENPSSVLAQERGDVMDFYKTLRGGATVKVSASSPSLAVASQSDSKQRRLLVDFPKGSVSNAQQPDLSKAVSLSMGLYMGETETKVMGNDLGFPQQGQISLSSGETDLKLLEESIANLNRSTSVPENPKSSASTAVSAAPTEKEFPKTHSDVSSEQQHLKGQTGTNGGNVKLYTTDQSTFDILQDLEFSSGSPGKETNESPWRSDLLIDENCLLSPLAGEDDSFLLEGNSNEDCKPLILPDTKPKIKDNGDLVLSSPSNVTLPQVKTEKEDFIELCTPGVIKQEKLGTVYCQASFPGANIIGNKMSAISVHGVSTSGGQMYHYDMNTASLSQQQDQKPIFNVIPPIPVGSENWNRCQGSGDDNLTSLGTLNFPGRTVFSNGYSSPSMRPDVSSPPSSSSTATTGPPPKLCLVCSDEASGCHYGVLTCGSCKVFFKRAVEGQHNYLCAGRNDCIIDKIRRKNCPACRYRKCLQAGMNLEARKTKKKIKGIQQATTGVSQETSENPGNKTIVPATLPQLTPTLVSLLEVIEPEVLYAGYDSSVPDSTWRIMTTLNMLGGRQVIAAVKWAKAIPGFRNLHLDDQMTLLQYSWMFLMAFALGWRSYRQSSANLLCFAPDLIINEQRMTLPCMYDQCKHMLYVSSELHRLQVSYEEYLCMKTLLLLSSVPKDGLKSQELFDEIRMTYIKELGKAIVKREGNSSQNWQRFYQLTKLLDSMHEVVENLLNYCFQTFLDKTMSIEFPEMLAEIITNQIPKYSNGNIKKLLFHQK
How it was run: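 HEK-293 cells stably transfected with a GRE-driven luciferase reporter were exposed to drug at 0.01–100 μg/ml for 6 h. Cells were washed with PBS and lysed, and luciferase activity was measured by luminometer.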

Liver microsomes = assay: Metabolic stability in rat liver microsomes at 2 uM measured at 1 hr; type: ADME, Microsome; how it was run: as §2

For `CC[C@@H]1C[C@H]2[C@@H]3CCC4=CC(=O)C=C[C@]4(C)C3=CC[C@]2(C)[C@H]1C(=O)CO`, the Activity [1] was 27%, the pEC50 [2] was 7.05 and the Activity (C2C12) was “Toxic”.

With `C[C@]12CCC(=O)C=C1CC[C@@H]1C2=CC[C@@]2(C)[C@H]1CC[C@]2(O)C(=O)CO` the Activity [1] was 49.2% and the pEC50 [2] was 7.20.

With `C[C@@H]1C[C@H]2[C@@H]3CCC4=CC(=O)CC[C@]4(C)C3=CC[C@]2(C)[C@H]1C(=O)CN1CCN(C)CC1` the Activity [1] was 14.7%, the pEC50 [2] was < 5.00 and the Activity (C2C12) was “Non-toxic”.

For `CCCN(CCC)CC(=O)[C@H]1[C@H](C)C[C@H]2[C@@H]3CCC4=CC(=O)CC[C@]4(C)C3=CC[C@@]21C`, the Activity [1] was 37.7%, the pEC50 [2] was 6.14 and the Activity (C2C12) was “Non-toxic”.

Work on `C[C@]12CCC(=O)C=C1CC[C@@H]1C2=CC[C@@]2(C)[C@H]1CC[C@]2(O)C(=O)CN1CCOCC1` yielded an Activity [1] of 28.7% and a pEC50 [2] of 5.76.

With `C[C@@H]1C[C@H]2[C@@H]3CCC4=CC(=O)CC[C@]4(C)C3=CC[C@]2(C)[C@H]1C(=O)CN1CCOCC1` the Activity [1] was 22.7%, the pEC50 [2] was 5.28 and the Activity (C2C12) was “Non-toxic”.

With `C[C@@H]1C[C@H]2[C@@H]3CCC4=CC(=O)C=C[C@]4(C)C3=CC[C@]2(C)[C@H]1C(=O)CO` the Tmax [3] was 60 min, the remaining at 1 h, 2 µM [4] was ≥ 80% and the fAUC (Mus musculus [5]) was 3457 ng·h/mL. It also gave a Tmax [6] of 5 min, an Activity [1] of 54.2% and a Vd [7] of 0.874 L/kg. It also gave a fAUC (Mus musculus [8]) of 22031 ng·h/mL, a clearance [9] of 48.2 mL/min/kg and an AUC(0-t) [10] of 3450 ng·h/mL. The AUC(0-t) [11] was 22000 ng·h/mL, the fCmax (Mus musculus [12]) was 8637 ng/mL and the remaining at 1 h, 2 µM [13] was ≥ 80%. It also gave an MRT [14] of 17.3 min, an F (Mus musculus [15]) of 128% and a pEC50 [2] of 7.25. The remaining at 1 h, 2 µM [16] was ≥ 80%, the half-life [17] was 40 min and the half-life [18] was 39.5 min. For the same compound, the Activity (C2C12) was “Non-toxic”, the fCmax (Mus musculus [19]) was 10203 ng/mL and the remaining at 1 h, 2 µM [20] was 34%. For the same compound, the Activity [21] was “inactive” and the Stability (Liver microsomes) was “Unstable”.

For `CCCC[C@@H]1C[C@H]2[C@@H]3CCC4=CC(=O)C=C[C@]4(C)C3=CC[C@]2(C)[C@H]1C(=O)CO`, the Activity [1] was 6.9%, the pEC50 [2] was < 5.00 and the Activity (C2C12) was “Toxic”.

`C[C@]12CCC(=O)C=C1CC[C@@H]1C2=CC[C@@]2(C)[C@H]1CC[C@]2(O)C(=O)CN1CCCC1` gave an Activity [1] of 24.7% and a pEC50 [2] of 5.73.
